Measured values as given in the RNAGym collection of RNA variant scans (doi:10.1126/science.aae0568).
Variants at the floor of the assay were thinned out.

B1: tRNA (parent)
chain: GUUCCGUUGGCGUAAUGGUAACGCGUCUCCCUCCUAAGGAGAAGACUGCGGGUUCGAGUCCCGUACGGAACG

Variants of: B1
Assay: yeast fitness relative to wild type (ratio to wild type); higher = fitter; tRNA-Arg(CCU), competitive growth, 37 C, YPD
How it was run: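 The tRNA-Arg(CCU) gene variants were made by chemical synthesis with a 3% per-site mutation rate at 69 sites and inserted at the native genomic locus of Saccharomyces cerevisiae. After pooling, the strains were competed in YPD at 37°C for 24 hours in six parallel replicates. Gene amplicons from the start population and each end population were read by 100-nucleotide paired-end sequencing, and Darwinian fitness relative to wild type was taken from genotype frequency changes. Genotypes needed ≥ 100 starting reads, and estimates < 0.5 were set to 0.5.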

Variant	yeast fitness
G12C C22G G23A A37C A43C A65U	≤ 0.5
G12C C22G G23A A37C A43C G68A	≤ 0.5
G12C C22U	0.955
G12C C22U C27A C49U	≤ 0.5
G12C C22U C60U G68C	≤ 0.5
G12C C22U U54C A65U	0.531
G12C C24A	0.685
G12C C24A C55U	≤ 0.5
G12C C24G A37C	≤ 0.5
G12C C24G C27U A43U A69U	0.625
G12C C24G C30A A43C C60U C62A	≤ 0.5
G12C C24G C49G	≤ 0.5
G12C C24G U53C C60G	≤ 0.5
G12C C24U A42U C46A C55U C61G A69C	≤ 0.5
G12C C24U A43C	≤ 0.5
G12C C24U C30U C60A	≤ 0.5
G12C C24U C55U	0.564
G12C C24U G48C A69C	≤ 0.5
G12C C27A	0.814
G12C C27A A37G C49U G63A	≤ 0.5
G12C C27A C31G G52C	≤ 0.5
G12C C27G C30A	≤ 0.5
G12C C27G U32C A37G	≤ 0.5
G12C C27U C33A A45C U54A	≤ 0.5

Variant	yeast fitness
G12C C27U C33A A45C U54A C62U	≤ 0.5
G12C C27U C33G G38C	≤ 0.5
G12C C27U C62G	≤ 0.5
G12C C27U G39A	≤ 0.5
G12C C29A A45U C62U	≤ 0.5
G12C C29G U53A	0.609
G12C C29U A36U	≤ 0.5
G12C C30A	0.786
G12C C30G	0.666
G12C C30G A37U G41A	≤ 0.5
G12C C30G A42U	≤ 0.5
G12C C30G A45U A69U	≤ 0.5
G12C C30G A45U C46A	0.608
G12C C30G C62A	≤ 0.5
G12C C30U	0.694
G12C C30U A36C A40U	≤ 0.5
G12C C30U C31U	0.611
G12C C30U G56A	0.54
G12C C30U U59A	≤ 0.5
G12C C31A	0.774
G12C C31G	0.818
G12C C31G C33G U35C	0.515
G12C C31G G51A C55G G68C	0.627
G12C C31U	0.876

Variant	yeast fitness
G12C C31U U59A	0.6
G12C C33A G51C C62G	≤ 0.5
G12C C33G A36G G44C	≤ 0.5
G12C C33G A37G A40C C49G	≤ 0.5
G12C C33G A37G A40C C49G G67C	0.539
G12C C33G C34U A36C A43G G52A G58C U64G A65G	≤ 0.5
G12C C33G C34U A36C A43G G52C C60U	0.608
G12C C33G G44C	0.572
G12C C33G G44C C49U	0.539
G12C C33U G50C A70U	0.509
G12C C34A A70U	≤ 0.5
G12C C34A G44C	≤ 0.5
G12C C46U G51C U64A	≤ 0.5
G12C C60G	0.641
G12C C60U	0.726
G12C C61A A65U	≤ 0.5
G12C C61A C62A	≤ 0.5
G12C C61G	0.635
G12C C61G C62U	0.605
G12C C61U	0.746
G12C C61U C66G	≤ 0.5
G12C C62G A65C	≤ 0.5
G12C C62U	0.776
G12C C62U A70U	0.606

Variant	yeast fitness
G12C C66G	0.657
G12C C66G A69U	≤ 0.5
G12C C66U	0.743
G12C G17A A20U C34A G41C	≤ 0.5
G12C G17A C46G	0.584
G12C G17A C46G C49U	≤ 0.5
G12C G17A C49A G56A	≤ 0.5
G12C G17A C49U U59C	≤ 0.5
G12C G17A U28A C49A	≤ 0.5
G12C G17C C22A G58A	≤ 0.5
G12C G17C C22A U32A C34A A65C	≤ 0.5
G12C G18A	0.823
G12C G18C C27A G38C C49G	≤ 0.5
G12C G18C C55U C60G	≤ 0.5
G12C G18C C66U	0.528
G12C G18C G41A A43G G48A	≤ 0.5
G12C G18C G58C	≤ 0.5
G12C G23C	0.588
G12C G23C C49G A57U A65C	≤ 0.5
G12C G25A A43C	0.639
G12C G25A A45C	0.543
G12C G25A G41C	0.591
G12C G25A U35C	0.552
G12C G25A U54C	0.635

Variant	yeast fitness
G12C G25C	0.762
G12C G25C G39C	≤ 0.5
G12C G38C	0.54
G12C G39A	0.75
G12C G39A A42C	≤ 0.5
G12C G39A A70G	0.537
G12C G39A G68C	≤ 0.5
G12C G39C A43G	≤ 0.5
G12C G39C G50C C61G	≤ 0.5
G12C G41A A65C	≤ 0.5
G12C G41C	0.748
G12C G41C A57G	0.562
G12C G44A	0.879
G12C G48A	1.01
G12C G48A A69U	0.836
G12C G48C	0.787
G12C G48C G52C	≤ 0.5
G12C G48C G58A	0.804
G12C G50A U54A	≤ 0.5
G12C G51A U59A C62G	≤ 0.5
G12C G51C U59G	≤ 0.5
G12C G52A	0.745
G12C G52C	0.563
G12C G52C C66U	≤ 0.5

Variant	yeast fitness
G12C G56C G58C	≤ 0.5
G12C G58A A65U	0.72
G12C G63A	0.81
G12C G67A A69C	≤ 0.5
G12C G67A A69G	0.534
G12C G67U	0.767
G12C G68C	0.823
G12C U13A A36U	0.626
G12C U13A G18C U32A G52A	≤ 0.5
G12C U13A G50A	≤ 0.5
G12C U13C A20C C24G G39C U64A	≤ 0.5
G12C U13C A20C C29G	≤ 0.5
G12C U13C C27U C62G	≤ 0.5
G12C U13G A15C A36U	≤ 0.5
G12C U13G C33U C55U G56A	≤ 0.5
G12C U16A C24G G48C	≤ 0.5
G12C U16A C24G G58C	0.567
G12C U16A C27G A36G C46U C61U C62A G68A	≤ 0.5
G12C U16A C27G A36G C46U C61U G68A	≤ 0.5
G12C U16A C49G	0.593
G12C U16A C60G C61U G63A G68A	≤ 0.5
G12C U16A G23C C29A A45C G68A	0.748
G12C U16A G23C C29A C60A	≤ 0.5
G12C U16A U26A G67U	≤ 0.5

Variant	yeast fitness
G12C U16C	0.771
G12C U19A A42C G50C G56C	≤ 0.5
G12C U19A C27G C49G C61U	≤ 0.5
G12C U19A C27G G44C	≤ 0.5
G12C U19G G25A C49U U59A U64A	≤ 0.5
G12C U19G G25A U59A U64A	0.623
G12C U26A C33A C34G	0.55
G12C U26A C33A C34G A69C	≤ 0.5
G12C U26C	0.859
G12C U26C A43C	0.741
G12C U26C A43C U54C	≤ 0.5
G12C U28A A37G G38A A45U A70G	≤ 0.5
G12C U28A G51A A57U C62U	0.594
G12C U28A G56A A57C	≤ 0.5
G12C U28C C49U U59A	≤ 0.5
G12C U28C U59A	0.586
G12C U28G	0.696
G12C U28G A37G G41A G48A	0.549
G12C U28G A37G G41A G48A A65U C66U	≤ 0.5
G12C U28G A37G G41A G48A G67C	≤ 0.5
G12C U32C G41C A57G	≤ 0.5
G12C U32G	0.689
G12C U35A	0.774
